Each structure is given as a SMILES string. Structures can show the parent of a compound that is named as a salt. Activity calls are given as the source filed them. The calls are words filed in the database; no cut-off is given here.

The test system of assay [1] is A549. The assay is described as follows: Induction of apoptosis in human A549 cells assessed as upregulation of Bad level at 2 to 4 nM after 24 to 48 hrs by Western blot method. It counts as functional, cell-based. An outline of the steps: (§1)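 A549 seeded in 60 mm dishes at 5 × 10⁵ cells and treated for 24 or 48 h. Lysed in RIPA buffer on ice for 30 min and spun at 12 500g. Protein measured by BCA; 40 μg run on 8−12% SDS−PAGE and moved to nitrocellulose. Blocked in 5% milk, primary antibodies at 4 °C overnight, HRP secondary 2 h, ECL detection.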

Assay [2] relates to A549. The assay is described as follows: Cell cycle arrest in human A549 cells assessed as decrease in G1 phase at 4 nM up to 24 hrs by propidium iodide staining based flow cytometry. It counts as functional. The gist of the method: (§2)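 A549 seeded in six-well plates at 3 × 10⁵ cells/well and treated for 12 or 24 h; vehicle 0.01% DMSO. Cells fixed overnight in ice-cold 70% ethanol, treated with RNase A at 37 °C for 30 min, then stained with PI at 4 °C for 30 min. About 10 000 events acquired by flow cytometry at 488 nm; three experiments.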
A general note: Flow cytometry measures light scatter and fluorescence of single cells or particles in a stream.

For assay [3], the system named is A549. Kind of assay: Antimigratory activity against human A549 cells assessed as suppression of wound healing at 4 nM after 24 hrs by phase contrast microscopic method. The assay is classed as functional, cell-based. An outline of the steps:
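Scratch wound assay: A549 plated at 5 × 10⁴ cells/dish and grown 24 h before scraping with a 10 μL tip. Medium then swapped to serum-free DMEM containing compound (4 nM) for 24 h. After a PBS wash, wound images taken at 0 and 24 h; at least three independent experiments.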

For another assay, the species on record is Sus scrofa. Kind of assay: Inhibition of porcine brain tubulin polymerization measured every 60 secs for 90 mins by DAPI staining based fluorescence assay. The gist of the method:
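Purified tubulin was tested in a kit assay. Final buffer: 80 mM PIPES sesquisodium (pH 6.9), 2.0 mM MgCl₂, 0.5 mM EGTA, 1 mM GTP, 10.2% glycerol. Compound (0.1–10 μM) was prewarmed at 37 °C for 1 min before tubulin was added. DAPI reporter fluorescence (ex 340 / em 410 nm) was read every 60 s for 90 min. Area under the curve gave percent inhibition versus control and the IC50.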

In assay [4] the test system is A549. Kind of assay: Induction of apoptosis in human A549 cells assessed as upregulation of Bax level at 2 to 4 nM after 24 to 48 hrs by Western blot method. It counts as functional, cell-based. An outline of the steps:
as §1
For orientation: Immunoblotting shows a protein as a band on a membrane.

Assay [5] deals with A549. The assay is described as follows: Induction of apoptosis in human A549 cells assessed as downregulation of Bcl2 level at 2 to 4 nM after 24 to 48 hrs by Western blot method. The assay is classed as functional, cell-based. The gist of the method: as §1
In assay [6] the test system is A549. Kind of assay: Cell cycle arrest in human A549 cells assessed as decrease in S phase at 4 nM up to 24 hrs by propidium iodide staining based flow cytometry. It counts as functional. An outline of the steps:
as §2

Assay [7] relates to A549. The assay is described as follows: Cell cycle arrest in human A549 cells assessed as accumulation at G2/M phase up to 24 hrs by propidium iodide staining based flow cytometry. It counts as functional. The gist of the method: as §2
Assay [8] deals with A549. The assay is described as follows: Antitumor activity against human A549 cells xenografted in Balb/c mouse assessed as tumor growth inhibition at 2.5 mg/kg, ip treated once in 2 days for 10 days relative to control. The assay is classed as functional. The settings on record: read-out: TGI. An outline of the steps:
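Male BALB/c nude mice, 5 weeks old, 18−20 g. Right flank injected sc with 0.1 mL of 1 × 10⁷ cells/mL log-phase A549 in FBS-free DMEM. At ~100 mm³, randomised into groups of 5 and dosed ip every 2 days; vehicle controls got equal volume. Tumour volume (0.5 × length × width²) and body weight recorded every 2 days.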
Background: In xenograft studies the graft and the host belong to different species.

Turning to `Cc1nc(N(C)c2ccc([Se]C#N)cc2)c2ccccc2n1` [listing 1 of 2 here], the result with A549 [1], in the assay with A549 [2], in the assay with A549 [3], in the assay with A549 [4], in the assay with A549 [5] and with A549 [6] was Active. The inhibition entry in the assay listed under Sus scrofa was “Dose-dependent effect”. Also, the Activity entry in the assay with A549 [7] was “Dose-dependent effect”.

For `Cc1nc(N(C)c2ccc([Se]C#N)cc2)c2ccccc2n1` [listing 2 of 2 here], the inhibition in vivo at 2.5 mg/kg with A549 [8] is 69.8%.

Consider `C[Se]c1ccc(N(C)c2nc(C)nc3ccccc23)cc1`, for which the inhibition in vivo at 2.5 mg/kg in the assay on A549 [8] was 75.7%.

Consider `COc1ccc(N(C)c2nc(C)nc3ccccc23)cc1` [VERUBULIN HYDROCHLORIDE], for which the inhibition in vivo at 2.5 mg/kg with A549 [8] worked out at 68.6%.

For the origin of these results see ChEMBL document CHEMBL4020840, “Synthesis and Biological Evaluation of Selenium-Containing 4-Anilinoquinazoline Derivatives as Novel Antimitotic Agents” (J Med Chem, 2018).
